Bioassay records: PubChem BioAssay, several laboratories
XiGFP reactiv – activators of inactive X chromosome reactivation, primary screen, imaging, XiGFP fibroblasts, GFP high-content imaging, set 2; XiGFP mouse fibroblasts, % GFP-positive cells imaging, 3 d; cells co-treated with 5-aza-dC sensitizer; scaled so ellipticine positive control = 100%; activation, % at 7.58 µM; 360,000 compounds, 0.055% hits;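 active = mean normalized replicate activation at least 10% and every replicate at or above 10%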;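 note: 0% = median of on-plate neutral control wells and 100% = ellipticine 6 µM median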
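Assay system: SV40-immortalized XiGFP fibroblast cells, line 68-5-11; buffer or medium: DMEM plus 5-aza-dC sensitizer; compound: one concentration, pinned; timing: compounds 3 days, fix/stain 15 min at room temperature; benchmarks: positive control ellipticine, 6 µM final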
CaV13 ICDI inh – Disruptors of the CACNA1D IQ motif to Ca2+-dependent inactivation inhibitor domain association, primary screening, Förster resonance energy transfer in intact living …; HEK cells, CFP/YFP FRET ICDI-IQ, plate reader, 10 min; percent FRET-ratio fall versus neutral wells; inhibition, % at 12.3 µM; 340,000 compounds, 0.098% hits;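 active = mean replicate inhibition of at least 30% and at least 1% of replicates passing that level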;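 note: 0% = median of the neutral control wells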
LGR2 antag – inhibitors of bursicon-induced LGR2 CRE-luciferase signal, primary screen, cell-based, HEK293, CRE-luciferase reporter, bursicon stimulation; Drosophila bursicon receptor LGR2 (rickets); AID 720647, 2013; bursicon-stimulated, 4 h; 380,000 compounds, 0.35% hits; inhibition, % at 9.99 µM;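 active = drop in luminescence signal, shown as inhibition above about 50% in the replicate tests, limit read from the data, passing the limit was not always enough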;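 note: agonist challenge used bursicon conditioned medium at about half maximal strength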
TWEAK Fn14 block – inhibitors of TWEAK-Fn14 signaling, primary screen, luciferase reporter cells, uHTS; TWEAK-stimulated Fn14 reporter cells, luciferase luminescence, 8 h; inhibition, % at 10 µM; 360,000 compounds, 2% hits; in the data active = inhibition above about 50%
TROY signal inh – inhibitors of TROY-driven NF-kB signaling, primary screen, Q293 LMP1-TROYcd cells, NF-kB luciferase, uHTS | AID 1347056, 2019 | 360,000 compounds, 0.98% hits | Q293 LMP1-TROYcd NF-kB luciferase reporter, 4 h | inhibition, % at 10 µM;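 active = compounds whose plate-normalised and pattern-corrected inhibition of the luciferase reporter signal at the single screening dose is 50% or more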
Numbers without * were called inactive; nt = not tested or not shown. The list is not random: actives were taken first. Their share in the collection is about 2%.

SMILES | XiGFP reactiv | CaV13 ICDI inh | LGR2 antag | TWEAK Fn14 block | TROY signal inh
Cc1ccccc1CN(C)C[C@H]1OCc2cn(nn2)CCCC(=O)N([C@H](C)CO)C[C@H]1C | 0 | nt | 3 | nt | nt
CCCn1c(C)cc(C(=O)Cn2nnc3ccccc3c2=O)c1C | 0 | -2 | -2 | 33 | 17
CO[C@H]1CN(C)C(=O)c2ccc(NS(C)(=O)=O)cc2OC[C@@H](C)N(CC2CCCCC2)C[C@@H]1C | 0 | nt | -11 | nt | nt
N#C[C@@H]1[C@H](c2ccc(C#Cc3ccc(F)cc3)cc2)[C@@H](CO)N1C(=O)Nc1ccc(F)cc1 | 0 | nt | 59* | nt | nt
CC1=Nc2ccccc2/C1=C/c1nc(-c2ccc(C)s2)oc1O | 0 | -9 | 10 | 10 | 1
Cc1ccccc1S(=O)(=O)N1C[C@@H]2[C@H](c3ccccc31)[C@@H](CO)N2C(=O)CC1CC1 | 0 | nt | 15 | nt | nt
COc1ccc(NC(=O)Nc2ccc3c(c2)CC(=O)N([C@H](C)CO)C[C@H](C)[C@@H](CN(C)S(=O)(=O)c2ccc(F)cc2)O3)cc1 | 15* | nt | -5 | nt | nt
Cn1cc(S(=O)(=O)Nc2ccc3c(c2)OCCO3)cn1 | 0 | -3 | 13 | 70* | 62*
CSc1nccn1C(=O)c1ccccc1[N+](=O)[O-] | 0 | -3 | 6 | 108* | -9
Cc1nnc(N(CCC#N)CCC#N)s1 | nt | -5 | nt | 85* | nt
O=S1(=O)CCC(NC(=S)SCCOc2ccccc2)C1 (configuration not stated) | 0 | -5 | 35 | 70* | -15
O=C(CCCNS(=O)(=O)c1ccc(F)cc1)Nc1ccc(F)cc1 | 1 | -4 | 1 | 97* | 1
O=c1c2ccccc2nc(/C=C/c2ccc(O)cc2)n1CCc1ccccc1 | 0 | -7 | 17 | 66* | 6
CCCC(=O)OCCNc1cc(Sc2nccn2C)c2nonc2c1[N+](=O)[O-] | 23* | -5 | 42 | 42 | 18
CC(C)NC(=O)N(C)C[C@H]1Oc2ccc(NS(C)(=O)=O)cc2CC(=O)N(C)C[C@@H]1C | 0 | nt | nt | nt | nt
O=C(Nc1ccc(F)cc1)N[C@@H]1CC[C@H](CCn2cc(C3(O)CCCC3)nn2)O[C@H]1CO | 0 | nt | -29 | nt | nt
CCOc1ccc2nc(COC(=O)c3ccncc3)c(C(=O)c3ccccc3)[n+]([O-])c2c1 | 0 | -5 | -47 | 52* | 61*
CC[C@H](C)[C@H]1O[C@]2(CC[C@@H]1C)C[C@@H]1C[C@@H](CC=C(C)[C@@H](O[C@H]3C[C@H](OC)[C@@H](O[C@H]4C[C@H](OC)[C@@H](O)[C@H](C)O4)[C@H](C)O3)[C@@H](C)C=CC=C3CO[C@@H]4[C@H](O)C(C)=C[C@@H](C(=O)O1)[C@]34O)O2 | nt | nt | nt | 100* | 30
CC(C)OC(=O)c1ccc(NCc2cc(O)ccc2O)cc1 | 1 | -5 | nt | 101* | 16
CC(=O)Nc1ccc(S(=O)(=O)NC(C)C(=O)NCC(c2ccco2)N2CCCCC2)cc1 (configuration not stated) | 0 | -5 | -11 | -2 | 21
O=C(c1ccccc1F)N1CC[C@H]2[C@H](CO)Nc3ccc(Br)cc3[C@H]21 | 0 | nt | -2 | nt | nt
CC(C)C#Cc1ccc2c(c1)O[C@@H](CN(C)C(=O)Cc1ccccn1)[C@H](C)CN([C@@H](C)CO)S2(=O)=O | 0 | nt | -1 | nt | nt
CC(NC(=O)Nc1nnc(C(F)(F)F)s1)(C(F)(F)F)C(F)(F)F | nt | -8 | nt | 30 | 55*
O=S(=O)(Nc1c(O)ccc2ccccc12)c1ccc(F)cc1 | 0 | -5 | nt | 44 | 54*
N[C@H]1CC[C@@H](CCn2cc(-c3ccccn3)nn2)O[C@H]1CO | 0 | nt | -2 | nt | nt
SMILES | XiGFP reactiv | CaV13 ICDI inh | LGR2 antag | TWEAK Fn14 block | TROY signal inh
COc1ccc(NS(=O)(=O)c2ccc(NC(=O)Cc3cccs3)cc2)cc1 | 0 | -5 | 1 | 38 | 65*
CN(C)c1ccc(CC(=O)N2CCCC(c3cc(C(=O)Nc4ccc5c(c4)OCO5)no3)C2)cc1 (configuration not stated) | 0 | -5 | 2 | 8 | -10
COc1ccccc1C(=O)Nc1nc2ccccc2s1 | 0 | -4 | 105* | 104* | 85*
O=[N+]([O-])c1cccc(-c2nc(-c3ccccc3)c(-c3cccs3)[nH]2)c1 | nt | -5 | 2 | 12 | 10
COc1cccc(/C=N/Nc2ncnc(N)c2[N+](=O)[O-])c1OC | nt | nt | nt | 84* | 43
O=S(=O)(Nc1nc2ccccc2nc1Nc1cccc(S(=O)(=O)N2CCCCC2)c1)c1ccccc1 | 0 | -3 | 46 | 77* | 68*
O=C(Nc1nc2cc3c(cc2s1)OCCO3)c1ccco1 | 0 | -7 | 98* | 100* | 82*
C[C@H]1CN([C@@H](C)CO)S(=O)(=O)c2ccc(-c3cccc(F)c3)cc2O[C@H]1CN(C)CC1CC1 | -1 | nt | -18 | nt | nt
